Assay outcomes as filed in PubChem.
M4 antag – CHRM4 antagonism in calcium assay | P08173 | CHO-hM4 cells, ACh EC80, Fluo-8 calcium fluorescence | inhibition, % at 3 µM | AID 624125 | 360,000 tested, 0.73% active;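 active = inhibition above its plate's cutoff, the mean inhibition of sample wells plus 3 SD, cut at about 27% in these data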
Target sequence (P08173 whole entry, looked up): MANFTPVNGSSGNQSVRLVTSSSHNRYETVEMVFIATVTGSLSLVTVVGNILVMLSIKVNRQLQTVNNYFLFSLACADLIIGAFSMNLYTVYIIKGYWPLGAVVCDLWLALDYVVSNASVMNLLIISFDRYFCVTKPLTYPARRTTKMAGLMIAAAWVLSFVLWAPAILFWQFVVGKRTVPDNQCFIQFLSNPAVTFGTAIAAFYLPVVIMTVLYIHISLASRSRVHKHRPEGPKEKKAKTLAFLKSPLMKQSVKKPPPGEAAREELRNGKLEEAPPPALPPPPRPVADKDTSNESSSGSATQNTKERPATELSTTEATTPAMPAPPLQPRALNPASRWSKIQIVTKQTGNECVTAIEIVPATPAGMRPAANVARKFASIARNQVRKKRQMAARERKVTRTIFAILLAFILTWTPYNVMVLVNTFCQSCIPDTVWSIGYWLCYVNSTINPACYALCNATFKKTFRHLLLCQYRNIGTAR
M5 PAM – CHRM5 positive allosteric modulation; P08912; activation, % at 3 µM; AID 624038; 360,000 tested, 0.3% active; CHO-K1 hM5, Fluo-8 calcium, ACh EC20 PAM; 0% = ACh EC20, 100% = ACh EC100;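 active = activation above the run cutoff, the mean activation of all test compounds plus 3 SD, cut at about 18% in these data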
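system = human M5 receptor in CHO-K1 cells | reagent = EC20 acetylcholine as agonist stimulus | compound dosing = single-point, 3 µM nominal | incubation = Fluo-8 loading 80 min at 37 °C plus 30 min room temperature | detection = Fluo-8 calcium dye fluorescence, kinetic read | benchmarks = low control EC20 acetylcholine (0%), high control EC100 acetylcholine (100%)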
CHRM5 agonist – agonists of human muscarinic M5 receptor (CHRM5); activation, % at 3 µM; CHO-K1 hM5 cells, Fluo-8 calcium fluorescence; 0% DMSO wells, 100% maximal acetylcholine response; AID 624037; P08912; 360,000 tested, 0.19% active;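 active = activation above the run's mean over test compounds plus 3 SD, cut at about 23% in these data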;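 note: signal is peak over basal fluorescence ratio across the kinetic read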
CHRM4 agonist – agonists of human muscarinic M4 receptor (CHRM4) | CHO-K1 hM4/Gqi5, Fluo-8 calcium fluorescence; vehicle 0%, full acetylcholine response 100% | AID 624127 | 360,000 tested, 0.14% active | activation, % at 3 µM | P08173;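 active = activation above the run mean over all test wells plus 3 SD, cut at about 32% in these data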;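 note: peak over basal fluorescence ratio per well then scaled between controls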
M5 antag – blocks acetylcholine activation of human M5 receptor | CHO-hM5 cells, Fluo-8 calcium fluorescence, ACh EC80 | inhibition, % at 3 µM | 360,000 tested, 0.59% active | AID 624040;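 active = inhibition above a per-plate cutoff, the mean of that plate's test compounds plus 3 SD, cut at about 27% in these data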
M4 PAM – CHRM4 positive allosteric modulation | CHO-K1 hM4/Gqi5, Fluo-8 calcium fluorescence, ACh EC20; 0% = ACh EC20, 100% = maximal ACh | activation, % at 3 µM | 360,000 tested, 0.4% active;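 active = activation above its plate's cutoff, the mean activation of sample wells plus 3 SD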
Hits are given with their value; i = inactive. Rows were chosen to be rich in hits. Some 1.8% of all compounds tested hit in one or more screens of this group.

SMILES	M4 antag	M5 PAM	CHRM5 agonist	CHRM4 agonist	M5 antag	M4 PAM
Cc1cccc(C)c1NC(=O)CS(=O)CC(=O)Nc1ccc(F)cc1F (stereo unspecified)	i	i	i	i	i	i
O=C(COC(=O)Cc1ccc(F)cc1)Nc1ccc(Cl)cn1	i	i	i	i	i	i
CC(=O)c1ccc(-n2c(=O)[nH]c(=O)c3c(N)c(C(=O)c4ccc(Cl)cc4)sc32)cc1	i	i	i	i	i	i
CCOCCCN(C(=O)c1snc(C(N)=O)c1N)C(C(=O)NC1CCCC1)c1ccc(F)cc1 (stereo unspecified)	i	i	i	i	i	i
Oc1ccc2c(c1)OCC1(O)Cc3cc(O)c(O)cc3C21 (stereo unspecified)	i	i	i	52.3	i	i
CCOc1ccccc1NC(=O)COC(=O)COc1c(Cl)cc(Cl)c2ccc(C)nc12	i	34	i	i	28	i
Nc1nc(-c2ccccn2)nc(N)c1Cc1ccc(Cl)cc1Cl	81	i	i	i	i	i
CC(C)(C)NC(=O)NC(=O)COC(=O)C1=COCCO1	i	36	i	i	i	i
CCS(=O)(=O)N1CCC(NC(=O)C(Cc2cccc(OC)c2OC)NC(C)=O)CC1 (stereo unspecified)	i	i	i	i	i	18
COc1cccc(NC(=O)CN2C(=O)COc3ccc(S(=O)(=O)N4CCOCC4)cc32)c1	i	i	i	i	i	i
Nc1nc(Nc2ccccc2)nc(NCc2ccccc2)c1[N+](=O)[O-]	i	i	i	i	i	i
COc1cc(/C=N/N2C(=O)C3C4c5ccccc5C(c5ccccc54)C3C2=O)ccc1O (stereo unspecified)	i	33	i	i	i	i
CC(C)(C)OC(=O)N(CCc1ccccc1)Cc1cccc(OCc2cccc(NC(=O)C3CCCC3)c2)c1	i	i	i	i	i	i
Cc1ccc(-c2ccc(=O)n(CC(=O)NCCN(CC(C)C)CC(C)C)n2)cc1	i	24	i	i	i	i
CCN(C(=O)CSc1nnnn1C)c1c(N)n(Cc2ccccc2)c(=O)[nH]c1=O	i	i	i	i	i	i
CCC1CCCCN1CCCNC(=O)c1ccc2c(c1)N(Cc1c(F)cccc1Cl)C(=O)CS2 (stereo unspecified)	100	i	i	i	76	i
Cc1ccc(NC(=O)CSc2ccc(Br)cc2)cc1S(=O)(=O)N1CCOCC1	i	i	i	i	i	i
O=C(Nc1ccncc1)Nc1cccc(C(F)(F)F)c1	i	i	i	i	i	i
CC1(C)CC(NC(=O)c2cccc(S(=O)(=O)N(Cc3ccccc3)c3ccccc3)c2)CC(C)(C)N1	i	i	i	i	i	i
COc1ccc(NC(=O)c2ccccc2N2C(=O)C3C4C=CC(C5CC45)C3C2=O)c(OC)c1 (stereo unspecified)	i	i	i	i	i	15
O=c1[nH]c(C2CCN(S(=O)(=O)c3ccc(S(=O)(=O)NC4CC4)cc3)CC2)nc2c1nnn2Cc1ccccc1	63	i	i	i	i	i
CCC(C)CCN1C(Nc2ccccc2)=NC[C@@H]1C (stereo partly specified)	i	i	i	i	i	i
CC1CC(C)CN(c2ncc3c(n2)CC(c2ccccc2Cl)CC3=O)C1 (stereo unspecified)	i	i	i	i	i	i
O=C1NC2(CCCCCC2)C(=O)N1Cc1c(F)cccc1Cl	31	i	i	i	i	i
O=C1/C(=C\c2ccc(O)c(O)c2)SC(=S)N1Cc1ccccc1	i	i	i	i	i	i
SMILES	M4 antag	M5 PAM	CHRM5 agonist	CHRM4 agonist	M5 antag	M4 PAM
O=C(NCCCO)c1nnc(Cc2c(F)cccc2Cl)o1	i	i	i	i	i	29.2
CC(c1ccccc1)N(CCC(c1ccccc1)C1CCOC(C)(C)C1)C(=O)c1ccco1 (stereo unspecified)	i	i	i	i	29.9	i
CC[C@]12c3[nH]c4ccc(OC)cc4c3CCN1C(=O)C(CC(=O)NCc1ccc(OC)c(OC)c1)C[C@@H]2C(=O)N1CCN(C(=O)C2CC2)CC1 (stereo partly specified)	29	i	i	i	i	i
CCOc1ccc(NS(=O)(=O)c2ccc(C(=O)N3CC(C)OC(C)C3)cc2)cc1 (stereo unspecified)	i	i	57.1	66.4	i	i
Cc1cc(C)cc(NC(=O)CSc2nc3[nH]ncc3c(=O)[nH]2)c1	i	22	i	i	i	31
CC(=O)c1ccc(NC(=O)CSc2nnc(NC(=O)c3ccco3)s2)cc1	i	i	i	i	i	21
Cc1ccc(-c2nc3sc4c(c3c(=O)n2N)CCCC4)cc1	i	i	i	i	i	38
CNC(=S)Nn1cnc2ccccc21	i	21.8	i	i	i	i
COc1ccc2sc(-c3ccc(S(C)(=O)=O)cc3)c(C#CCO)c2c1	i	i	i	i	i	i
O=C1CSC(=S)N1c1ccc(F)c(Cl)c1	i	i	i	i	33	i
Cc1ccc(C(=O)c2cc([N+](=O)[O-])ccc2N2CCN(C)CC2)cc1	i	i	i	i	i	i
CC1(C(=O)NNC(=O)c2cccc([N+](=O)[O-])c2)CC1Br (stereo unspecified)	i	i	i	i	i	15.8
COc1ccccc1NC(=O)CN1C(=O)COc2ccc(C)cc21	i	i	i	i	i	i
CCc1c(O)nc(SCC(=O)Nc2ccc(OC)cc2)n(C2CCCCC2)c1=O	i	i	i	i	i	i
CCCCNc1ccc(C(=O)O)cc1	i	i	i	i	i	i
Cc1nn(-c2ccccc2)c2nc(=O)n(-c3ccccc3)cc12	i	i	i	i	i	i
C[C@H](CO)N1C[C@H](C)[C@@H](CN(C)S(=O)(=O)c2cccs2)Oc2ccc(NC(=O)Nc3ccc4c(c3)OCO4)cc2C1=O	i	i	i	i	i	i
CCCCCCN1C[C@H](O)[C@@H](n2cc(-c3ccc(F)cc3)nn2)C[C@@H]1c1ccc(C)cc1	i	i	i	i	i	i
CCN(CC)c1ccc(C2C(C(=O)OC)=C(C)NC(C)=C2C(=O)OC)cc1	i	i	i	i	i	i
O=C(CN1CCN(c2ccccc2)CC1)Nc1ccc(-n2cnnn2)cc1	30	i	i	i	i	i
N#Cc1ccc(/C=C/C(=O)c2ccc3c(c2)OCO3)cc1	i	i	i	i	i	17
O=C1c2ccccc2NC(c2ccccc2)N1Cc1ccccc1 (stereo unspecified)	i	i	i	i	i	i
COc1ccc(C2CC(c3ccccc3)=NN2c2ccc(S(N)(=O)=O)cc2)cc1 (stereo unspecified)	i	i	i	i	i	i
Cc1ccccc1N1C(=O)C(Cc2ccc(F)cc2)S/C1=C(\C#N)C(N)=O (stereo unspecified)	i	i	i	i	i	i
NC(=S)N/N=C/c1ncc(C(F)(F)F)cc1Cl	i	i	i	i	i	i
COc1ccc2c(c1)Cc1sc(NC(=O)c3ccco3)nc1-2	i	i	i	i	i	27.3
